The source of these data is ChEMBL document CHEMBL2375228, “4-Bromo-2-(piperidin-1-yl)thiazol-5-yl-phenyl methanone (12b) inhibits Na+/K(+)-ATPase and Ras oncogene activity in cancer cells” (Eur J Med Chem, 2013).

The test system of data set [1] is PC-3. Put plainly: Cytotoxicity against human PC3 cells after 72 hrs by MTT assay. As to conditions: PC-3, 72 h. In kind it is functional, cell-based. Put shortly:
(§1)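 Cells grown in RPMI with 10% heat-inactivated fetal calf serum and exposed to compound for 72 h. Overall growth read by MTT colorimetric assay; IC50 derived from it. Six replicates per condition.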
On the technique in general: Tetrazolium dyes change colour on reduction, which living cells bring about.

Data set [2] can be described thus: Cytotoxicity against human U373 cells after 72 hrs by MTT assay. As to conditions: U373 MG. The class given is functional, cell-based, U-373MG ATCC. Summed up: as §1
Data set [3] relates to SK-MEL-28. Briefly: Cytotoxicity against human SK-MEL-28 cells after 72 hrs by MTT assay. As to conditions: SK-MEL-28, 72 h. The class given is functional, cell-based. Summed up: as §1
Data set [4] has as its system A549. Briefly: Cytotoxicity against human A549 cells after 72 hrs by MTT assay. The class given is functional, cell-based. As to conditions: A549, 72 h. Summed up: as §1
Data set [5] is described as follows: Cytotoxicity against human Hs683 cells after 72 hrs by MTT assay. In kind it is functional, cell-based. As to conditions: Hs 683, 72 h. Summed up:
as §1

Data set [6] has as its system MCF7. Briefly: Cytotoxicity against human MCF7 cells after 72 hrs by MTT assay. In kind it is functional, cell-based. As to conditions: MCF7, 72 h. Put shortly:
as §1

In data set [7] the test system is Hs 683. Put plainly: Inhibition of RAS oncogene activity in human Hs683 cells at 2 mM after 5 to 29 mins by ELISA. In kind it is cell-based. As to conditions: in the assay text read “5 to 20 mins” for “5 to 29 mins”. Put shortly: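 Hs683 glioma cells treated with 2 mM for 5 and 20 min, lysed, 100 µg protein used. GTP-Ras captured by GST-Raf-RBD and detected with H-Ras antibody, HRP secondary and chemiluminescence.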
For orientation: ELISA stands for enzyme-linked immunosorbent assay.

Data set [8] relates to PC-3. Put plainly: Ratio of perillyl alcohol IC50 to compound IC50 for human PC3 cells. The class given is functional.
A short description of data set [9]: Growth inhibition of NMRI mouse astrocytes after 72 hrs by MTT assay. In kind it is cell-based. Particulars: Astrocyte.
In data set [10] the test system is SK-MEL-28. Put plainly: Ratio of perillyl alcohol IC50 to compound IC50 for human SK-MEL-28 cells. In kind it is functional.
A short description of data set [11]: Ratio of perillyl alcohol IC50 to compound IC50 for human U373 cells. In kind it is functional, U-373MG ATCC.
The nature of data set [12]: Selectivity index for human U373 cells over NMRI mouse astrocytes. The arrangement: species or system U-373MG ATCC.
Data set [13] has as its system MCF7. Put plainly: Ratio of perillyl alcohol IC50 to compound IC50 for human MCF7 cells. The class given is functional.
The nature of data set [14]: Chemical stability of the compound in water after 72 hrs by mass spectroscopic analysis. In kind it is physicochemical. As to conditions: buffer. Put shortly:
(§2)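 5 mM DMSO stock diluted 100-fold in water or RPMI and held at 37 °C for 72 h. Samples infused into ESI-QTOF MS (positive mode, scan 110–950 m/z) with FA 0.2%-MeOH 50:50 as solvent.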

Data set [15] can be described thus: Growth inhibition of NMRI mouse astrocytes at 30 to 300 uM after 72 hrs by MTT assay. In kind it is cell-based, Astrocyte. Particulars: read-out: GI. Summed up:
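Mouse astrocyte primocultures were plated in uncoated T25 flasks for 72 h, medium was changed and cells grown to confluence. Tested at 0, 30, 60 and 300 µM by MTT colorimetric assay.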

The species named for a further data set is Cavia porcellus. Put plainly: Inhibition of guinea pig brain Na+/K+-ATPase at 1 mM preincubated for 10 mins measured after 30 mins relative to control.
Data set [16] concerns A549. Briefly: Ratio of perillyl alcohol IC50 to compound IC50 for human A549 cells. In kind it is functional.
Data set [17] deals with Hs 683. Put plainly: Cytostatic activity against human Hs683 cells at 40 uM after 48 to 72 hrs by videomicroscopic analysis relative to control. The class given is functional. Put shortly: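 Hs683 glioma cells, untreated or at 40 µM, filmed by computer-assisted phase-contrast videomicroscopy over 72 h, one image every 4 min (1080 images), in triplicate. Growth rate = cell count in last image / first image. GGR index = treated ratio / control ratio.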

Data set [18] is described as follows: Chemical stability of the compound in RPMI culture medium after 72 hrs by mass spectroscopic analysis. In kind it is physicochemical. Put shortly: as §2
Data set [19] has as its system Hs 683. Briefly: Selectivity index for NMRI mouse astrocytes over human Hs683 cells.
The subject of data set [20] is Hs 683. Put plainly: Ratio of perillyl alcohol IC50 to compound IC50 for human Hs683 cells. The class given is functional.

Molecules are shown by their SMILES. Activity calls are given as the source filed them. The rule behind the calls is not given here.

As usually defined, the IC50 is the concentration that inhibits the measured activity by half. For `O=C(c1ccccc1)c1sc(N2CCOCC2)nc1Br`, the IC50 is more than 100 µM in the data set on PC-3 [1]; more than 100 µM in [2]; more than 100 µM with SK-MEL-28 [3]; 84 µM in the data set with A549 [4]; 93 µM in data set [5]; 51 µM in the data set on MCF7 [6].
As to `COC(=O)c1sc2nc(N3CCOCC3)sc2c1C`, the IC50 is more than 100 µM in the data set on PC-3 [1]; more than 100 µM in data set [2]; more than 100 µM in the data set on SK-MEL-28 [3]; 96 µM with A549 [4]; 92 µM in data set [5]; 78 µM with MCF7 [6].
Regarding `N#Cc1sc(N2CCCC2)nc1Cl`, the IC50 with PC-3 [1] was more than 100 µM; in data set [2], more than 100 µM; with SK-MEL-28 [3] it was more than 100 µM; with A549 [4] it was more than 100 µM; in data set [5], more than 100 µM; in the data set with MCF7 [6], 99 µM.
For the compound `COC(=O)c1sc2nc(N3CCCC3)sc2c1C`, the IC50 in the data set with PC-3 [1] is more than 100 µM; in data set [2] it was 89 µM; with SK-MEL-28 [3] it was more than 100 µM; in the data set on A549 [4], 86 µM; in [5] it was 91 µM; in the data set with MCF7 [6], 56 µM.
Regarding `O=C(c1ccccc1)c1sc(N2CCCC2)nc1Cl`, the IC50 with PC-3 [1] is more than 100 µM; in data set [2], 82 µM; in the data set with SK-MEL-28 [3] it was 98 µM; in the data set on A549 [4], 50 µM; in [5] it was 44 µM; in the data set on MCF7 [6], 63 µM.
Regarding `O=C(c1ccccc1)c1sc(N2CCCC2)nc1Br`, the IC50 with PC-3 [1] was more than 100 µM; in [2] it was more than 100 µM; with SK-MEL-28 [3] it was more than 100 µM; with A549 [4], 97 µM; in data set [5], more than 100 µM; in the data set with MCF7 [6], 69 µM.
Consider `COC(=O)c1sc2nc(SC)sc2c1C`, for which the IC50 in the data set on PC-3 [1] was 90 µM; in [2], 92 µM; in the data set on SK-MEL-28 [3], more than 100 µM; with A549 [4], 78 µM; in data set [5] it was 79 µM; in the data set on MCF7 [6] it was 69 µM.
On to `C=C(C)[C@@H]1CC=C(CO)CC1` [PERILLYL ALCOHOL], for which the IC50 (with PC-3 [1]; in data set [2]; in the data set on SK-MEL-28 [3]; in the data set with A549 [4]; in [5]; in the data set with MCF7 [6]) was more than 1000 µM throughout. Moreover, in the data set on Hs 683 [7], the inhibition entry is “Active”.
Consider `N#Cc1sc(N2CCCCC2)nc1Br`, for which the IC50 with PC-3 [1] was more than 100 µM; in data set [2], more than 100 µM; in the data set on SK-MEL-28 [3], more than 100 µM; with A549 [4] it was 93 µM; in [5] it was 84 µM; in the data set on MCF7 [6], 77 µM.
In the case of `O=C(c1ccccc1)c1sc(N2CCOCC2)nc1Cl`, the IC50 is more than 100 µM in the data set on PC-3 [1]; 92 µM in data set [2]; more than 100 µM in the data set on SK-MEL-28 [3]; 78 µM in the data set with A549 [4]; more than 100 µM in data set [5]; 70 µM in the data set with MCF7 [6].
With `CCOC(=O)c1sc(N2CCCC2)nc1Cl`, the IC50 with PC-3 [1] is 78 µM; in data set [2] it was more than 100 µM; in the data set with SK-MEL-28 [3] it was 82 µM; with A549 [4] it was 61 µM; in data set [5], 54 µM; in the data set on MCF7 [6] it was 79 µM.
In the case of `CC(=O)c1sc(N2CCOCC2)nc1Cl`, the IC50 with PC-3 [1] was more than 100 µM; in [2], 83 µM; in the data set with SK-MEL-28 [3], more than 100 µM; in the data set on A549 [4], more than 100 µM; in data set [5], more than 100 µM; with MCF7 [6] it was 88 µM.
`CSc1nc(Cl)c(C(=O)c2ccccc2)s1`: the IC50 in the data set with PC-3 [1] is more than 100 µM; in [2], more than 100 µM; in the data set with SK-MEL-28 [3] it was more than 100 µM; in the data set with A549 [4], more than 100 µM; in [5], more than 100 µM; in the data set on MCF7 [6], 91 µM.
Regarding `COC(=O)c1sc2nc(N3CCCCC3)sc2c1C`, the IC50 with PC-3 [1] was 93 µM; in [2], more than 100 µM; in the data set with SK-MEL-28 [3], more than 100 µM; with A549 [4] it was more than 100 µM; in data set [5] it was more than 100 µM; in the data set with MCF7 [6] it was 90 µM.
For the compound `CSc1nc(Br)c(C(=O)c2ccccc2)s1`, the IC50 in the data set with PC-3 [1] was more than 100 µM; in [2], 89 µM; in the data set with SK-MEL-28 [3] it was more than 100 µM; with A549 [4], 97 µM; in [5] it was more than 100 µM; with MCF7 [6], 67 µM.
Take `O=C(c1ccccc1)c1sc(N2CCCCC2)nc1Cl`: the “Ratio IC50” value (in the data set with PC-3 [8]; in the data set with SK-MEL-28 [10]; in [11]; in the data set with MCF7 [13]; with A549 [16]; with Hs 683 [20]) was 10 each time. The IC50 is 69 µM with PC-3 [1]; 96 µM in [2]; more than 300 µM in data set [9]; 91 µM in the data set on SK-MEL-28 [3]; 41 µM with A549 [4]; 36 µM in [5]. The IC50 with MCF7 [6] was 56 µM. The “Selectivity Index” value (in [12]; in the data set with Hs 683 [19]) was more than 5 in each case. Further, the Stability result in data set [14] and in [18] was “Stable” in each case. In data set [15], the inhibition at 72 h, up to 300 µM is less than 50%. Besides, the inhibition in the data set filed under Cavia porcellus was more than 50%. Also, in the data set with Hs 683 [17], the Activity is 40%.
